Laboratory results taken from ChEMBL document CHEMBL1208778, “Synthesis and anti-cancer activity of chalcone linked imidazolones” (2010).
Calls of active or inactive are those of the source. The rule behind the calls is not given here.

Assays:
Format in all cases: functional
[1] = Growth inhibition of human RPMI8266 cells
In short: (§1)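 Five-dose testing was run within the NCI (Bethesda) in vitro Anticancer Screen Program on a panel of 53 human tumour cell lines from nine cancer types. Growth inhibition is reported as GI50.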

[2] = tested on: K562; experiment: Growth inhibition of human K562 cells; in short: as §1
[3] = tested on: A549; experiment: Growth inhibition of human A549 cells; in short: as §1
[4] = tested on: EKVX; experiment: Growth inhibition of human EKVX cells; in short: as §1
[5] = tested on: HOP-62; experiment: Growth inhibition of human HOP62 cells; in short: as §1
[6] = tested on: NCI-H226; experiment: Growth inhibition of human NCI-H226 cells; in short: as §1
[7] = tested on: NCI-H23; experiment: Growth inhibition of human NCI-H23 cells; in short: as §1
[8] = tested on: NCI-H322M; experiment: Growth inhibition of human NCI-H322M cells; in short: as §1
[9] = tested on: NCI-H460; experiment: Growth inhibition of human NCI-H460 cells; in short: as §1
[10] = tested on: NCI-H522; experiment: Growth inhibition of human NCI-H522 cells; in short: as §1
[11] = tested on: COLO 205; experiment: Growth inhibition of human COLO205 cells; in short: as §1
[12] = tested on: HCC 2998; experiment: Growth inhibition of human HCC2998 cells; in short: as §1
[13] = tested on: HCT-116; experiment: Growth inhibition of human HCT116 cells; in short: as §1
[14] = tested on: HCT-15; experiment: Growth inhibition of human HCT15 cells; in short: as §1
[15] = tested on: HT-29; experiment: Growth inhibition of human HT-29 cells; in short: as §1
[16] = tested on: KM12; experiment: Growth inhibition of human KM12 cells; in short: as §1
[17] = tested on: SW-620; experiment: Growth inhibition of human SW620 cells
In short: (§2)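 Compounds that passed a preliminary screen were tested at five doses in the NCI (Bethesda) in vitro Anticancer Screen Program against a 53-line human tumour panel spanning leukemia, lung, colon, CNS, melanoma, ovarian, renal, prostate and breast. Growth inhibition is reported as GI50.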

[18] = tested on: SF-268; experiment: Growth inhibition of human SF268 cells; in short: as §1
[19] = tested on: SF-295; experiment: Growth inhibition of human SF295 cells; in short: as §1
[20] = tested on: SF-539; experiment: Growth inhibition of human SF539 cells; in short: as §1
[21] = tested on: SNB-19; experiment: Growth inhibition of human SNB19 cells; in short: as §2
[22] = tested on: SNB-75; experiment: Growth inhibition of human SNB75 cells; in short: as §2
[23] = tested on: U-251; experiment: Growth inhibition of human U251 cells; in short: as §2
[24] = tested on: A498; experiment: Growth inhibition of human A498 cells; in short: as §1
[25] = tested on: 786-0; experiment: Growth inhibition of human 786-0 cells; in short: as §1
[26] = tested on: ACHN; experiment: Growth inhibition of human ACHN cells; in short: as §1
[27] = tested on: CAKI-1; experiment: Growth inhibition of human Caki1 cells; in short: as §1
[28] = tested on: RXF 393; experiment: Growth inhibition of human RXF393 cells; in short: as §1
[29] = tested on: SN12C; experiment: Growth inhibition of human SN12C cells; in short: as §2
[30] = tested on: TK-10; experiment: Growth inhibition of human TK10 cells; in short: as §2
[31] = tested on: UO-31; experiment: Growth inhibition of human UO31 cells; in short: as §2
[32] = tested on: PC-3; experiment: Growth inhibition of human PC3 cells; in short: as §1
[33] = tested on: OVCAR-3; experiment: Growth inhibition of human OVCAR-3 cells; in short: as §1
[34] = tested on: OVCAR-4; experiment: Growth inhibition of human OVCAR4 cells; in short: as §1
[35] = tested on: OVCAR-5; experiment: Growth inhibition of human OVCAR5 cells; in short: as §1
[36] = tested on: OVCAR-8; experiment: Growth inhibition of human OVCAR8 cells; in short: as §1
[37] = tested on: NCI/ADR-RES; experiment: Growth inhibition of human NCI/ADR-RES cells; in short: as §1
[38] = tested on: SK-OV-3; experiment: Growth inhibition of human SKOV3 cells; in short: as §2
[39] = tested on: MCF7; experiment: Growth inhibition of human MCF7 cells; in short: as §1
[40] = tested on: MDA-MB-231; experiment: Growth inhibition of human MDA-MB-231 cells; in short: as §1
[41] = tested on: Hs-578T; experiment: Growth inhibition of human Hs 578T cells; in short: as §1
[42] = tested on: BT-549; experiment: Growth inhibition of human BT549 cells; in short: as §1
[43] = tested on: T47D; experiment: Growth inhibition of human T47D cells; in short: as §2
[44] = tested on: LOX IMVI; experiment: Growth inhibition of human LOXIMVI cells; in short: as §1
[45] = tested on: Malme-3M; experiment: Growth inhibition of human MALME-3M cells; in short: as §1
[46] = tested on: M14; experiment: Growth inhibition of human M14 cells; in short: as §1
[47] = tested on: MDA-MB-435; experiment: Growth inhibition of human MDA-MB-435 cells; in short: as §1
[48] = tested on: SK-MEL-2; experiment: Growth inhibition of human SK-MEL-2 cells; in short: as §1
[49] = tested on: SK-MEL-28; experiment: Growth inhibition of human SK-MEL-28 cells; in short: as §1
[50] = tested on: SK-MEL-5; experiment: Growth inhibition of human SK-MEL-5 cells; in short: as §1
[51] = tested on: UACC-257; experiment: Growth inhibition of human UACC257 cells; in short: as §2
[52] = tested on: UACC-62; experiment: Growth inhibition of human UACC62 cells; in short: as §2
[53] = tested on: MCF7; experiment: Cell cycle arrest in human MCF7 cells assessed as accumulation at G0 phase at 10 uM after 24 hrs by FACS analysis
In short: (§3)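 MCF-7 breast carcinoma cells were exposed to 10 µM test compound for 24 h, with DMSO as the vehicle control. Cell-cycle distribution was read by FACS as the percentage of cells in G0, G1, S and G2/M.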

[54] = tested on: MCF7; experiment: Cell cycle arrest in human MCF7 cells assessed as accumulation at G1 phase at 10 uM after 24 hrs by FACS analysis; in short: as §3
[55] = tested on: MCF7; experiment: Cell cycle arrest in human MCF7 cells assessed as accumulation at S phase at 10 uM after 24 hrs by FACS analysis; in short: as §3
[56] = tested on: MCF7; experiment: Cell cycle arrest in human MCF7 cells assessed as accumulation at G2/M phase at 10 uM after 24 hrs by FACS analysis; in short: as §3
[57] = tested on: MCF7; experiment: Cell cycle arrest in human MCF7 cells assessed as accumulation at G0 phase at 30 uM after 24 hrs by FACS analysis
In short: (§4)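 MCF-7 cells were treated at 30 µM for 24 h alongside a DMSO control. Fractions in G0, G1, S and G2/M phases were measured by FACS, and values are means of three experiments.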

[58] = tested on: MCF7; experiment: Cell cycle arrest in human MCF7 cells assessed as accumulation at G1 phase at 30 uM after 24 hrs by FACS analysis; in short: as §4
[59] = tested on: MCF7; experiment: Cell cycle arrest in human MCF7 cells assessed as accumulation at S phase at 30 uM after 24 hrs by FACS analysis; in short: as §4
[60] = tested on: MCF7; experiment: Cell cycle arrest in human MCF7 cells assessed as accumulation at G2/M phase at 30 uM after 24 hrs by FACS analysis; in short: as §4

Compound: COc1cc(/C=C/C(=O)c2cccc(-n3cc(-c4cc(OC)c(OC)c(OC)c4)[nH]c3=O)c2)cc(OC)c1OC
- GI50 [1]: 230 nM
- GI50 [2]: 590 nM
- GI50 [3]: 3030 nM
- GI50 [4]: 9470 nM
- GI50 [5]: 3080 nM
- GI50 [6]: 14400 nM
- GI50 [7]: 2000 nM
- GI50 [8]: 3610 nM
- GI50 [9]: 1730 nM
- GI50 [10]: 1050 nM
- GI50 [11]: 1520 nM
- GI50 [12]: 1920 nM
- GI50 [13]: 740 nM
- GI50 [14]: 1890 nM
- GI50 [15]: 1700 nM
- GI50 [16]: 1120 nM
- GI50 [17]: 1030 nM
- GI50 [18]: 2200 nM
- GI50 [19]: 4960 nM
- GI50 [20]: 3120 nM
- GI50 [21]: 4070 nM
- GI50 [22]: 5130 nM
- GI50 [23]: 1230 nM
- GI50 [24]: 20300 nM
- GI50 [25]: 1590 nM
- GI50 [26]: 1740 nM
- GI50 [27]: 2890 nM
- GI50 [28]: 1620 nM
- GI50 [29]: 2750 nM
- GI50 [30]: 3000 nM
- GI50 [31]: 960 nM
- GI50 [32]: 2630 nM
- GI50 [33]: 1480 nM
- GI50 [34]: 3770 nM
- GI50 [35]: 4380 nM
- GI50 [36]: 2320 nM
- GI50 [37]: 2100 nM
- GI50 [38]: 5120 nM
- GI50 [39]: 470 nM
- GI50 [40]: 4190 nM
- GI50 [41]: inactive
- GI50 [42]: 1520 nM
- GI50 [43]: 3080 nM
- GI50 [44]: 1230 nM
- GI50 [45]: 1800 nM
- GI50 [46]: 2120 nM
- GI50 [47]: 2110 nM
- GI50 [48]: 3020 nM
- GI50 [49]: 1610 nM
- GI50 [50]: 2760 nM
- GI50 [51]: 2220 nM
- GI50 [52]: 1870 nM
- Activity [53]: 3.63%
- Activity [54]: 47.6%
- Activity [55]: 25.65%
- Activity [56]: 23.12%
- Activity [57]: 39.7%
- Activity [58]: 42.7%
- Activity [59]: 7.85%
- Activity [60]: 9.75%
